From the RNAGym collection of RNA variant scans (doi:10.1002/anie.201605470)

B1: Osa-1-4 twister ribozyme (parent)
chain: CCGCCUAACACUGCCAAUGCCGGUCCCAAGCCCGGAUAAAAGUGGAGGGGGCGG

Variants of: B1
Assay: self-cleavage, relative activity (ratio to wild type); higher = more cleavage; co-transcriptional
In short: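 A DNA template was synthesised for a 54-nucleotide twister ribozyme from Oryza sativa, with 97 % wild-type base and 1 % of each other base at each of the 48 positions downstream of the cleavage site. The ribozyme cleaved itself co-transcriptionally during 2 h of in vitro transcription at 37 °C. Reverse transcription with a template-switching oligonucleotide, PCR amplification and deep sequencing followed, and cleavage status came from reads with or without upstream sequence. Relative activity is the fraction cleaved normalised to wild type.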

Variant	self-cleavage
A8C C14A	0.04
A8C C14G	0.03
A8C C14U	0.05
A8C C15A	0.21
A8C C15G	0.05
A8C C15U	0.04
A8C C20A	0.08
A8C C20G	0.03
A8C C20U	0.09
A8C C21A	0.09
A8C C21G	0.05
A8C C21U	0.06
A8C C25A	0.05
A8C C25G	0.03
A8C C25U	0.07
A8C C26A	0.03
A8C C26G	0.02
A8C C26U	0.06
A8C C27A	0.13
A8C C27G	0.03
A8C C27U	0.04
A8C C31A	0.01
A8C C31G	0.02
A8C C31U	0.05

Variant	self-cleavage
A8C C32A	0.04
A8C C32G	0.03
A8C C32U	0.02
A8C C33A	0.06
A8C C33G	0.03
A8C C33U	0.06
A8C C52A	0.12
A8C C52G	0.15
A8C C52U	0.09
A8C G13A	0.03
A8C G13C	0.07
A8C G13U	0.01
A8C G19A	0.07
A8C G19C	0.08
A8C G19U	0.06
A8C G22A	0.09
A8C G22C	0.03
A8C G22U	0.07
A8C G23A	0.08
A8C G23C	0.02
A8C G23U	0.07
A8C G30A	0.01
A8C G30C	0.03
A8C G30U	0.01

Variant	self-cleavage
A8C G34A	0.07
A8C G34C	0.06
A8C G34U	0.07
A8C G35A	0.08
A8C G35C	0.08
A8C G35U	0.09
A8C G42A	0.06
A8C G42C	0.04
A8C G42U	0.04
A8C G44A	0.07
A8C G44C	0.07
A8C G44U	0.08
A8C G45A	0.04
A8C G45C	0.02
A8C G45U	0.04
A8C G47A	0.04
A8C G47C	0.03
A8C G47U	0.04
A8C G48A	0.02
A8C G48C	0.02
A8C G48U	0.03
A8C G49A	0.02
A8C G49C	0.02
A8C G49U	0.03

Variant	self-cleavage
A8C G50A	0.06
A8C G50C	0.08
A8C G50U	0.08
A8C G51A	0.06
A8C G51C	0.03
A8C G51U	0.05
A8C G53A	0.07
A8C G53C	0.02
A8C G53U	0.06
A8C G54A	0.09
A8C G54C	0.06
A8C G54U	0.11
A8C U12A	0.06
A8C U12C	0.07
A8C U12G	0.16
A8C U18A	0.07
A8C U18C	0.08
A8C U18G	0.17
A8C U24A	0.03
A8C U24C	0.08
A8C U24G	0.01
A8C U37A	0.06
A8C U37C	0.07
A8C U37G	0.1

Variant	self-cleavage
A8C U43A	0.08
A8C U43C	0.08
A8C U43G	0.08
A8G	0.71
A8G C9A	0.13
A8G C9G	0.2
A8G C9U	0.1
A8G C11A	0.15
A8G C11G	0.17
A8G C11U	0.19
A8G C14A	0.07
A8G C14G	0.1
A8G C14U	0.14
A8G C15A	0.12
A8G C15G	0.29
A8G C15U	0.13
A8G C20A	0.49
A8G C20G	0.09
A8G C20U	0.58
A8G C21A	0.14
A8G C21G	0.09
A8G C21U	0.38
A8G C25A	0.08
A8G C25G	0.08

Variant	self-cleavage
A8G C25U	0.16
A8G C26A	0.04
A8G C26G	0.27
A8G C26U	0.18
A8G C27A	0.14
A8G C27G	0.11
A8G C27U	0.11
A8G C31A	0.03
A8G C31G	0.08
A8G C31U	0.1
A8G C32A	0.05
A8G C32G	0.13
A8G C32U	0.07
A8G C33A	0.1
A8G C33G	0.07
A8G C33U	0.21
A8G C52A	0.44
A8G C52G	0.58
A8G C52U	0.73
A8G G13A	0.1
A8G G13C	0.03
A8G G13U	0.03
A8G G19A	0.15
A8G G19C	0.07

Variant	self-cleavage
A8G G19U	0.1
A8G G22A	0.2
A8G G22C	0.07
A8G G22U	0.15
A8G G23A	0.13
A8G G23C	0.05
A8G G23U	0.06
A8G G30A	0.06
A8G G30C	0.07
A8G G30U	0.04
A8G G34A	0.27
A8G G34C	0.13
A8G G34U	0.16
A8G G35A	0.4
A8G G35C	0.16
A8G G35U	0.35
A8G G42A	0.14
A8G G42C	0.12
A8G G42U	0.04
A8G G44A	0.39
A8G G44C	0.35
A8G G44U	0.45
A8G G45A	0.09
